The text below walks through data of ChEMBL document CHEMBL3621081, “Rational Development of a Potent 15-Lipoxygenase-1 Inhibitor with in Vitro and ex Vivo Anti-inflammatory Properties” (J Med Chem, 2015).

Structures are written as SMILES. Activity calls are given as the source filed them. The rule behind the calls is not given here.

Data set [1] addresses T1, Polyunsaturated fatty acid lipoxygenase ALOX15 (Homo sapiens) (UniProt P16050).
T1 sequence (whole entry): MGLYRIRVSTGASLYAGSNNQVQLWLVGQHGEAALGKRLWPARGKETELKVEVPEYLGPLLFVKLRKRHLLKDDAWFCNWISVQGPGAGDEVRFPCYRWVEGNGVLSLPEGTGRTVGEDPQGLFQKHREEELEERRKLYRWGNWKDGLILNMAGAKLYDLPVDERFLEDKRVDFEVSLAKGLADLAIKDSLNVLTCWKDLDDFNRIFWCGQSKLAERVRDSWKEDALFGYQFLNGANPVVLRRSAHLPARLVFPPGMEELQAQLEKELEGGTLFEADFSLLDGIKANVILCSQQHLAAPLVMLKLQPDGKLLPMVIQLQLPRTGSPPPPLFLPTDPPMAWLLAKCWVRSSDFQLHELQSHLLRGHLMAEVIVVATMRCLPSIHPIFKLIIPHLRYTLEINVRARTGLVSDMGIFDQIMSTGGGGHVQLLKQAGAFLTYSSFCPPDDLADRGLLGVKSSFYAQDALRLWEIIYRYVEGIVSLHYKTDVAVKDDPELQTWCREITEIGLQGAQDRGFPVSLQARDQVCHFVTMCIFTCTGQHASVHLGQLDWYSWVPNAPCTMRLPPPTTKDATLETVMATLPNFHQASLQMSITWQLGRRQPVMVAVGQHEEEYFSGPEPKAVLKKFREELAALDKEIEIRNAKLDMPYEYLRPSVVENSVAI
Nature of the data set: Inhibition of human 15-LOX1 assessed as conversion of linoleic acid to 13(S)-HpODE at 50 uM after 10 mins by UV analysis. A digest of the protocol:
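Single-concentration screen at 50 μM: h-15-LOX-1 (1:640 final) in 25 mM HEPES pH 7.5 is preincubated with inhibitor for 10 min at rt. 25 µM linoleic acid final is added, and product formation is followed as the linear A234 increase. Activity is normalised to no-inhibitor (100%) and no-enzyme (0%) controls, in triplicate.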

Data set [2] deals with Lung. Nature of the data set: Antiinflammatory activity in C57BL/6 mouse precision-cut lung slices assessed as reduction of LPS/INFgamma-induced IL-6 gene expression at 1 to 100 nM treated 20 hrs before LPS/INFgamma stimulation measured after 4 hrs by RT-qPCR analysis relative to control. The data set is classed as functional, tissue-based. In outline: (§1)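 Male C57bl/6 mouse lungs are agarose-filled, then cut into 250 μm slices, 3 per well, in supplemented DMEM at 37 °C and 5% CO2. Inhibitor is given at 1-500 nM final with 10 μM linoleic acid for 20 h, and LPS/IFNγ is added for the last 4 h. IL-1β, IL-6, IL-10, IL-12 and GAPDH mRNA are measured by RT-qPCR as fold change versus the LPS/IFNγ/linoleic acid control. Mean ± SEM, 4-6 independent experiments.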
In general terms: Real-time PCR tracks product formation cycle by cycle.

In data set [3] the test system is Lung. Nature of the data set: Antiinflammatory activity in C57BL/6 mouse precision-cut lung slices assessed as reduction of LPS/INFgamma-induced IL-12 gene expression at 1 to 100 nM treated 20 hrs before LPS/INFgamma stimulation measured after 4 hrs by RT-qPCR analysis relative to control. The class given is functional, tissue-based. In outline:
as §1

The test system of data set [4] is RAW264.7. Nature of the data set: Cytotoxicity against mouse RAW264.7 cells assessed as cell viability at 12.5 uM by MTS assay. The class given is cell-based. To be noted: raw264.7, 12.5 µM. In outline:
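RAW 264.7 macrophages are incubated with inhibitor at 0.05-100 μM, and viability is read by MTS assay. Treated wells are compared statistically with non-treated control cells.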

For data set [5], the system named is Lung. Description: Cytotoxicity against C57BL/6 mouse precision-cut lung slices assessed as viability at 500 nM by LDH release assay. To be noted: 0.5 µM. The data set is classed as tissue-based. In outline: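 Mouse lung slices are exposed to 1, 10, 100 or 500 nM inhibitor with 10 μM linoleic acid for 20 h. […] Mean ± SD of 3 independent experiments.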
On the technique in general: LDH leaks from cells whose membrane has failed.

Data set [6] has as its system RAW264.7. Nature of the data set: Antiinflammatory activity in mouse RAW264.7 cells assessed as effect on LPS/INFgamma-induced IL-1beta gene expression at 1 to 100 nM treated 20 hrs before LPS/INFgamma stimulation measured after 4 hrs by RT-qPCR analysis. The data set is classed as functional, cell-based. In outline: (§2)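 RAW 264.7 cells (passage 7-16, DMEM with 10% FBS) are seeded at 20,000 cells/cm2 the day before. They receive 1-500 nM inhibitor final plus 10 μM linoleic acid for 20 h, with 10 ng/ml LPS and IFNγ for the last 4 h. Cytokine mRNA is measured by RT-qPCR on 10 ng cDNA, PCR in duplicate or triplicate, as fold change versus the LPS/IFNγ/linoleic acid control. Mean ± SEM, 4-6 experiments.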

Data set [7] deals with RAW264.7. Nature of the data set: Antiinflammatory activity in mouse RAW264.7 cells assessed as effect on LPS/INFgamma-induced IL-6 gene expression at 1 to 100 nM treated 20 hrs before LPS/INFgamma stimulation measured after 4 hrs by RT-qPCR analysis. The data set is classed as functional, cell-based. In outline: as §2
The test system of data set [8] is RAW264.7. Description: Antiinflammatory activity in mouse RAW264.7 cells assessed as effect on LPS/INFgamma-induced IL-12 gene expression at 1 to 100 nM treated 20 hrs before LPS/INFgamma stimulation measured after 4 hrs by RT-qPCR analysis. The data set is classed as functional, cell-based. A digest of the protocol:
as §2

Data set [9] concerns Lung. Nature of the data set: Antiinflammatory activity in C57BL/6 mouse precision-cut lung slices assessed as increase of LPS/INFgamma-induced IL-10 gene expression at 1 to 100 nM treated 20 hrs before LPS/INFgamma stimulation measured after 4 hrs by RT-qPCR analysis relative to control. The class given is functional, tissue-based. A digest of the protocol: as §1
Data set [10] relates to Lung. Description: Antiinflammatory activity in C57BL/6 mouse precision-cut lung slices assessed as reduction of LPS/INFgamma-induced IL-1beta gene expression at 1 to 100 nM treated 20 hrs before LPS/INFgamma stimulation measured after 4 hrs by RT-qPCR analysis relative to control. The class given is functional, tissue-based. A digest of the protocol:
as §1

For the compound `CC(C)(C)OC(=O)n1cc(C=O)c2ccccc21`, in data set [1], the inhibition entry was “inactive”.

As to `O=Cc1c(Cl)[nH]c2cc(Cl)ccc12`, in [1], the inhibition result is “inactive”.

Take `O=Cc1c[nH]c2ccccc12`: the inhibition entry in data set [1] is “inactive”.

Take `O=Cc1c[nH]c2cc(Cl)ccc12`: in data set [1], the inhibition result is “inactive”.

In the case of `CCOC(=O)c1[nH]c2cc(Cl)ccc2c1C(=O)C[C@@H](C)CCCC(C)C`, the result with Lung [2], in the data set with Lung [9] and with Lung [10] was Active. Further, the result with Lung [3], with RAW264.7 [6], in the data set on RAW264.7 [7] and in the data set on RAW264.7 [8] was inactive. Moreover, the Activity result in the data set with RAW264.7 [4] and in the data set with Lung [5] was “Non-toxic” in each case.

Consider `CCOC(=O)c1c(C=O)c2ccc(Cl)cc2n1C`, for which, in [1], the inhibition result was “inactive”.

For `O=Cc1c(C(=O)O)[nH]c2cc(Cl)ccc12`, in [1], the inhibition result was “inactive”.

Regarding `CC(C)(C)OC(=O)c1cc2ccc(Cl)cc2[nH]1`, the inhibition entry in data set [1] was “inactive”.
